Measured values reported in ChEMBL document CHEMBL4177578, “Synthesis, pharmacological activities and molecular docking studies of pyrazolyltriazoles as anti-bacterial and anti-inflammatory agents” (Bioorg Med Chem, 2017).
Calls of active or inactive are those of the source. No cut-off for these calls is given here.

Test system: not listed separately
Assay: Anti-inflammatory activity at 100 ug/ml using bovine serum albumin and egg albumin proteins incubated at 37 degC for 20 mins and then heated to 95 degC for 20 mins by UV-visible Spectrophotometry based protein denaturation method
Type: functional
Conditions: not given
Procedure, shortened: (§1)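 Albumin (bovine serum or egg) at 1% in 50 mM sodium phosphate buffer pH 6.4. Mixture is 0.1 ml test sample (1 mg/ml) plus 0.2 ml albumin, made to 5 ml with buffer. Held 37 °C for 20 min, then 95 °C for 20 min. Cooled to room temperature, turbidity read at 660 nm. % inhibition = (Abs control − Abs sample)/Abs control × 100. Triplicate, averaged.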

| Structure (SMILES) | inhibition |
| --- | --- |
| CCOC(=O)c1nnn(Cc2cn(-c3ccc(C)cc3)nc2-c2ccccc2)c1C(=O)OCC | inactive |
| Cc1ccc(-c2cn(Cc3cn(-c4ccccc4)nc3-c3ccccc3)nn2)cc1 | inactive |
| CCOC(=O)c1nnn(Cc2cn(-c3ccccc3)nc2-c2ccc(OC)cc2)c1C(=O)OCC | inactive |

Test system: Staphylococcus aureus
Assay: Antimicrobial activity against Staphylococcus aureus at 1 mg/ml incubated for 20 to 30 mins followed by incubation for 24 hrs at 37 degC by agar plate method
Type: functional
Conditions: not given
Procedure, shortened: (§2)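 Agar well diffusion on nutrient agar. Plates swabbed with 60 µL inoculum; 8 mm wells loaded with 100 µL of compound at 1.0 mg/mL. Held 20–30 min at 4 °C for diffusion, then 24 h at 37 °C. Inhibition zone diameter read in mm. Triplicate.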

| Structure (SMILES) | diameter of the inhibition zone (DIZ) |
| --- | --- |
| CCOC(=O)c1nnn(Cc2cn(-c3ccc(C)cc3)nc2-c2ccccc2)c1C(=O)OCC | inactive |
| Cc1ccc(-c2cn(Cc3cn(-c4ccccc4)nc3-c3ccccc3)nn2)cc1 | inactive |
| CCOC(=O)c1nnn(Cc2cn(-c3ccccc3)nc2-c2ccc(OC)cc2)c1C(=O)OCC | inactive |

Test system: not listed separately
Assay: Anti-inflammatory activity using bovine serum albumin and egg albumin proteins incubated at 37 degC for 20 mins and then heated to 95 degC for 20 mins by UV-visible Spectrophotometry based protein denaturation method
Type: functional
Conditions: not given
Procedure, shortened: as §1

| Structure (SMILES) | IC50 |
| --- | --- |
| CCOC(=O)c1nnn(Cc2cn(-c3ccc(C)cc3)nc2-c2ccccc2)c1C(=O)OCC | Not Active |
| Cc1ccc(-c2cn(Cc3cn(-c4ccccc4)nc3-c3ccccc3)nn2)cc1 | Not Active |
| CCOC(=O)c1nnn(Cc2cn(-c3ccccc3)nc2-c2ccc(OC)cc2)c1C(=O)OCC | Not Active |

Test system: Micrococcus luteus
Assay: Antimicrobial activity against Micrococcus luteus incubated for 12 to 16 hrs followed by plating in nutrient agar by tube dilution method
Type: functional
Conditions: not given
Procedure, shortened: (§3)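 Tube dilution, serial from 500 to 1.9 µg/mL, plus drug-free control tube. Each tube inoculated with 1 mL culture at OD 0.2, incubated 37 °C for 12–16 h. MIC is the lowest concentration with no growth by turbidity. MBC is found by plating each tube on nutrient agar: the lowest concentration at which all cells are killed.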

| Structure (SMILES) | MBC |
| --- | --- |
| CCOC(=O)c1nnn(Cc2cn(-c3ccc(C)cc3)nc2-c2ccccc2)c1C(=O)OCC | inactive |
| Cc1ccc(-c2cn(Cc3cn(-c4ccccc4)nc3-c3ccccc3)nn2)cc1 | inactive |
| CCOC(=O)c1nnn(Cc2cn(-c3ccccc3)nc2-c2ccc(OC)cc2)c1C(=O)OCC | inactive |

Test system: Micrococcus luteus
Assay: Antimicrobial activity against Micrococcus luteus at 1 mg/ml incubated for 20 to 30 mins followed by incubation for 24 hrs at 37 degC by agar plate method
Type: functional
Conditions: not given
Procedure, shortened: as §2

| Structure (SMILES) | diameter of the inhibition zone (DIZ) |
| --- | --- |
| CCOC(=O)c1nnn(Cc2cn(-c3ccc(C)cc3)nc2-c2ccccc2)c1C(=O)OCC | inactive |
| Cc1ccc(-c2cn(Cc3cn(-c4ccccc4)nc3-c3ccccc3)nn2)cc1 | inactive |
| CCOC(=O)c1nnn(Cc2cn(-c3ccccc3)nc2-c2ccc(OC)cc2)c1C(=O)OCC | inactive |

Test system: not listed separately
Assay: Anti-inflammatory activity at 50 ug/ml using bovine serum albumin and egg albumin proteins incubated at 37 degC for 20 mins and then heated to 95 degC for 20 mins by UV-visible Spectrophotometry based protein denaturation method
Type: functional
Conditions: not given
Procedure, shortened: as §1

| Structure (SMILES) | inhibition |
| --- | --- |
| CCOC(=O)c1nnn(Cc2cn(-c3ccc(C)cc3)nc2-c2ccccc2)c1C(=O)OCC | inactive |
| Cc1ccc(-c2cn(Cc3cn(-c4ccccc4)nc3-c3ccccc3)nn2)cc1 | inactive |
| CCOC(=O)c1nnn(Cc2cn(-c3ccccc3)nc2-c2ccc(OC)cc2)c1C(=O)OCC | inactive |

Test system: Micrococcus luteus
Assay: Antimicrobial activity against Micrococcus luteus incubated for 12 to 16 hrs by tube dilution method
Type: functional
Conditions: not given
Procedure, shortened: as §3

| Structure (SMILES) | MIC |
| --- | --- |
| CCOC(=O)c1nnn(Cc2cn(-c3ccc(C)cc3)nc2-c2ccccc2)c1C(=O)OCC | inactive |
| Cc1ccc(-c2cn(Cc3cn(-c4ccccc4)nc3-c3ccccc3)nn2)cc1 | inactive |
| CCOC(=O)c1nnn(Cc2cn(-c3ccccc3)nc2-c2ccc(OC)cc2)c1C(=O)OCC | inactive |

Test system: Salmonella typhi
Assay: Antimicrobial activity against Salmonella typhi incubated for 12 to 16 hrs by tube dilution method
Type: functional
Conditions: Salmonella enterica subsp. enterica serovar Typhi
Procedure, shortened: (§4)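 Broth tube dilution, two-fold serial dilutions from 500 to 1.9 µg/mL plus a drug-free control tube. Each tube inoculated with 1 mL culture at OD 0.2 (~McFarland standard), 37 °C for 12-16 h. Turbidity compared with the control tube. MIC is the lowest concentration giving complete growth inhibition.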

| Structure (SMILES) | MIC |
| --- | --- |
| CCOC(=O)c1nnn(Cc2cn(-c3ccc(C)cc3)nc2-c2ccccc2)c1C(=O)OCC | inactive |
| Cc1ccc(-c2cn(Cc3cn(-c4ccccc4)nc3-c3ccccc3)nn2)cc1 | inactive |
| CCOC(=O)c1nnn(Cc2cn(-c3ccccc3)nc2-c2ccc(OC)cc2)c1C(=O)OCC | inactive |

Test system: Salmonella paratyphi
Assay: Antimicrobial activity against Salmonella paratyphi at 1 mg/ml incubated for 20 to 30 mins followed by incubation for 24 hrs at 37 degC by agar plate method
Type: functional
Conditions: Salmonella enterica subsp. enterica serovar Paratyphi A
Procedure, shortened: (§5)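 Agar well diffusion on nutrient agar. Plates swabbed with 60 µL inoculum, 8 mm wells loaded with 100 µL sample at 1.0 mg/mL, streptomycin standard and control in separate wells. Plates held 20–30 min at 4 °C for diffusion, then 24 h at 37 °C. Zone diameter read in mm; triplicate.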

| Structure (SMILES) | diameter of the inhibition zone (DIZ) |
| --- | --- |
| CCOC(=O)c1nnn(Cc2cn(-c3ccc(C)cc3)nc2-c2ccccc2)c1C(=O)OCC | inactive |
| Cc1ccc(-c2cn(Cc3cn(-c4ccccc4)nc3-c3ccccc3)nn2)cc1 | inactive |
| CCOC(=O)c1nnn(Cc2cn(-c3ccccc3)nc2-c2ccc(OC)cc2)c1C(=O)OCC | inactive |

Test system: Salmonella typhi
Assay: Antimicrobial activity against Salmonella typhi incubated for 12 to 16 hrs followed by plating in nutrient agar by tube dilution method
Type: functional
Conditions: Salmonella enterica subsp. enterica serovar Typhi
Procedure, shortened: (§6)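 After 12-16 h at 37 °C in tube dilution (500 to 1.9 µg/mL; 1 mL inoculum at OD 0.2), the culture from each tube was plated on nutrient agar. MBC is the concentration at which cells are completely killed.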

| Structure (SMILES) | MBC |
| --- | --- |
| CCOC(=O)c1nnn(Cc2cn(-c3ccc(C)cc3)nc2-c2ccccc2)c1C(=O)OCC | inactive |
| Cc1ccc(-c2cn(Cc3cn(-c4ccccc4)nc3-c3ccccc3)nn2)cc1 | inactive |
| CCOC(=O)c1nnn(Cc2cn(-c3ccccc3)nc2-c2ccc(OC)cc2)c1C(=O)OCC | inactive |

Test system: Salmonella paratyphi
Assay: Antimicrobial activity against Salmonella paratyphi incubated for 12 to 16 hrs followed by plating in nutrient agar by tube dilution method
Type: functional
Conditions: Salmonella enterica subsp. enterica serovar Paratyphi A
Procedure, shortened: as §6

| Structure (SMILES) | MBC |
| --- | --- |
| CCOC(=O)c1nnn(Cc2cn(-c3ccc(C)cc3)nc2-c2ccccc2)c1C(=O)OCC | inactive |
| Cc1ccc(-c2cn(Cc3cn(-c4ccccc4)nc3-c3ccccc3)nn2)cc1 | inactive |
| CCOC(=O)c1nnn(Cc2cn(-c3ccccc3)nc2-c2ccc(OC)cc2)c1C(=O)OCC | inactive |

Test system: Salmonella paratyphi
Assay: Antimicrobial activity against Salmonella paratyphi incubated for 12 to 16 hrs by tube dilution method
Type: functional
Conditions: Salmonella enterica subsp. enterica serovar Paratyphi A
Procedure, shortened: as §4

| Structure (SMILES) | MIC |
| --- | --- |
| CCOC(=O)c1nnn(Cc2cn(-c3ccc(C)cc3)nc2-c2ccccc2)c1C(=O)OCC | inactive |
| Cc1ccc(-c2cn(Cc3cn(-c4ccccc4)nc3-c3ccccc3)nn2)cc1 | inactive |
| CCOC(=O)c1nnn(Cc2cn(-c3ccccc3)nc2-c2ccc(OC)cc2)c1C(=O)OCC | inactive |

Test system: Salmonella typhi
Assay: Antimicrobial activity against Salmonella typhi at 1 mg/ml incubated for 20 to 30 mins followed by incubation for 24 hrs at 37 degC by agar plate method
Type: functional
Conditions: Salmonella enterica subsp. enterica serovar Typhi
Procedure, shortened: as §5

| Structure (SMILES) | diameter of the inhibition zone (DIZ) |
| --- | --- |
| CCOC(=O)c1nnn(Cc2cn(-c3ccc(C)cc3)nc2-c2ccccc2)c1C(=O)OCC | inactive |
| Cc1ccc(-c2cn(Cc3cn(-c4ccccc4)nc3-c3ccccc3)nn2)cc1 | inactive |
| CCOC(=O)c1nnn(Cc2cn(-c3ccccc3)nc2-c2ccc(OC)cc2)c1C(=O)OCC | inactive |
